Results reported in ChEMBL document CHEMBL3856209, “Novel pyrazolopyridine derivatives as potential angiogenesis inhibitors: Synthesis, biological evaluation and transcriptome-based mechanistic analysis” (Eur J Med Chem, 2016).
Active and inactive are the calls of the source. The calls are words filed in the database; no cut-off is given here.

What was measured:
HUVEC [1] = assay: Inhibition of total protein tyrosine kinase activity in serum-starved HUVEC at 1 to 4 uM after 2 hrs; type: cell-based; details: Homo sapiens
EA.hy 926 = assay: Antiproliferative activity against human EAhy926 cells assessed as decrease in cell viability at 0.2 to 2 uM after 24 to 48 hrs in presence of 2.5% fetal bovine serum by MTT assay; type: functional, cell-based
Outline: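 EA.hy926 seeded at 4×10^3/well, adhered 24 h, and starved 4 h in 0.25% BSA medium. Then treated with compound or 0.1% v/v DMSO in medium with 2.5% FBS for 48 h. MTT 0.5 mg/mL for 4 h, A595 with 630 nm correction, cell number from a standard curve. Expressed as % of DMSO control; replicates from two independent experiments.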

HUVEC [2] = assay: Effect on RNU1-3 gene expression in serum-starved HUVEC after 6 hrs by microarray analysis relative to control; type: functional, Homo sapiens
Outline: (§1)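 Serum-starved confluent HUVEC (pooled from 3–5 donors, passage ≤4) were treated with 2 μM compound or vehicle in 2.5% FBS for 6 h or 24 h, and total RNA was isolated. Hybridization was on Illumina Human-HT12. Data were processed with bgAdjust, vst and rsn normalization. Changes versus DMSO were called by moderated paired t-test at p < 0.05 and |log2 fold change| > 0.5.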

HUVEC [3] = assay: Effect on KIF20A gene expression in serum-starved HUVEC after 24 hrs by microarray analysis relative to control; type: functional, Homo sapiens
Outline: (§2)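 Confluent, serum-starved HUVEC (pooled from 3–5 donors, passage ≤4) treated with 2 μM compound or vehicle with 2.5% FBS for 6 h or 24 h. Total RNA hybridized to Illumina Human-HT12 arrays. Data were background-corrected, vst-transformed and rsn-normalized. Hits called by moderated paired t-test versus DMSO-treated cells, p < 0.05 and log2 fold change >|0.5|.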

HUVEC [4] = assay: Effect on GNG12 gene expression in serum-starved HUVEC after 24 hrs by microarray analysis relative to control; type: functional, Homo sapiens; outline: as §2
Lewis lung carcinoma = assay: Antiangiogenic activity in mouse LLC cells allografted in C57BL/6 mouse assessed as decrease of microvessel density in tumor at 0.2 mg/kg, ip administered thrice a week for 2 weeks starting 24 hrs before tumor implantation measured post last dose by IHC analysis; type: functional, organism-based
Outline: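 Male 6–8 week C57BL/6 mice (groups of 5–6) inoculated sc in the right flank with 5×10^5 LLC cells. Compound (0.2 mg/kg) or DMSO vehicle given ip thrice weekly for 2 weeks, starting 24 h before implantation. Tumors measured by caliper every other day. At end-point, anti-CD31 IHC (1:100) of tumor sections, with immunoreactive cells counted in six high-power fields.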

[5] = molecular target: Vascular endothelial growth factor receptor 2 (Homo sapiens) (UniProt P35968); assay: Inhibition of VEGF-165-induced VEGFR2 autophosphorylation in serum-starved HUVEC assessed as decrease in ERK1/2 phosphorylation at 2 uM preincubated for 2 hrs followed by VEGF-165 induction measured after 5 mins by Western blot analysis; type: cell-based
Sequence of Vascular endothelial growth factor receptor 2 (Homo sapiens) (P35968 whole entry): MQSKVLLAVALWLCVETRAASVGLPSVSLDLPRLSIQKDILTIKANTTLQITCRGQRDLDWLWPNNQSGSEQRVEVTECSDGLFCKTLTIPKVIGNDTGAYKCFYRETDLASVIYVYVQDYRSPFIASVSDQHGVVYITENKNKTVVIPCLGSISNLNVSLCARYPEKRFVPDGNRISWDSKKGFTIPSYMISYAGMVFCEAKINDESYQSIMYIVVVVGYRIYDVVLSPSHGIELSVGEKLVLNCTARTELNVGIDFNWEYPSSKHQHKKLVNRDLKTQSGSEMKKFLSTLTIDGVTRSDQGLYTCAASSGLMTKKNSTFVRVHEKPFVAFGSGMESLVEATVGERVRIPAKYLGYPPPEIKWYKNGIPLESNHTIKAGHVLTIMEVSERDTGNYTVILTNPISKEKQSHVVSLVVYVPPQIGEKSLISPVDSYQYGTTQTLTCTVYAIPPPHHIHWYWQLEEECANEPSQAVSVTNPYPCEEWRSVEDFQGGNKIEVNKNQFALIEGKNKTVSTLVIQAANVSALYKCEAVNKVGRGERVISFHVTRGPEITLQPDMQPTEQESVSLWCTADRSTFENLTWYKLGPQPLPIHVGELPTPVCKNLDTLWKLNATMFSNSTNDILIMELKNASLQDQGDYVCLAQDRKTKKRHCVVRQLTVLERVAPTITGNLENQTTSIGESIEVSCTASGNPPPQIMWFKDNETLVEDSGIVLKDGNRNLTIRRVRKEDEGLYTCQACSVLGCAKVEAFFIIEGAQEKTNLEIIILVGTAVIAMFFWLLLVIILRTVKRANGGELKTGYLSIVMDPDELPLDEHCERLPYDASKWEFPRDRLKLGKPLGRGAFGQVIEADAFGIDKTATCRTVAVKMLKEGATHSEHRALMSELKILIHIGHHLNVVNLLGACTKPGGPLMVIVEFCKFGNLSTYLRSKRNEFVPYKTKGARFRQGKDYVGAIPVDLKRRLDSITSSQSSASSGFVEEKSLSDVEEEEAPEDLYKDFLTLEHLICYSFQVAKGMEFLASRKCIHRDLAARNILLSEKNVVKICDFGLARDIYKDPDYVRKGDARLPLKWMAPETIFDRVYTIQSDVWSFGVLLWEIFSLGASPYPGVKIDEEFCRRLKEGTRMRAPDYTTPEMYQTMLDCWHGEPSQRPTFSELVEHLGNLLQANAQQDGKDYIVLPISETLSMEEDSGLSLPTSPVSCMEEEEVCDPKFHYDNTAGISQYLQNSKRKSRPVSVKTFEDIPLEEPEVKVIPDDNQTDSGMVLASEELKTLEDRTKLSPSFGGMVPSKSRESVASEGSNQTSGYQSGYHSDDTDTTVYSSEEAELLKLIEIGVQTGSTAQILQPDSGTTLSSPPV
Outline: (§3)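 Serum-starved HUVEC were given 2 µM compound or vehicle for 2 h, then VEGF-165 (50 ng/mL) or PBS for 5 min. Lysates with equal protein were run on SDS-PAGE and immunoblotted for phospho-VEGFR2 (Tyr951, 996, 1056, 1175), p-AKT Ser473, p-ERK1/2 and the total proteins. Detection was by ECL with densitometry. Phospho signals were normalized to total protein, n = 3.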

[6] = Effect on total VEGFR2 levels in VEGF-165-induced serum-starved HUVEC at 2 uM preincubated for 2 hrs followed by VEGF-165 induction measured after 5 mins by Western blot analysis; type: cell-based; details: human; outline: as §3
HUVEC [7] = assay: Effect on RNA28S5 gene expression in serum-starved HUVEC after 6 hrs by microarray analysis relative to control; type: functional, Homo sapiens; outline: as §1
HUVEC [8] = assay: Antimigratory activity in HUVEC at 0.2 to 2 uM after 6 hrs in presence of 5% fetal bovine serum by transwell assay; type: functional, cell-based; details: Homo sapiens
Outline: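 Serum-starved confluent HUVEC pre-treated overnight with compound or vehicle in 5% FBS medium. Then placed in the upper chamber of 8 µm-pore Transwells (6×10^4 cells/well) and allowed to migrate 6 h toward 5% FBS or starvation medium. Migrated cells fixed, H&E stained, and counted in five fields/well; expressed as % of control; replicates from two independent experiments.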

HUVEC [9] = assay: Inhibition of VEGF-165-induced HUVEC chemotactic migration at 0.2 to 2 uM after 6 hrs by transwell assay; type: functional, cell-based; details: Homo sapiens
Outline: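 Serum-starved HUVEC were pre-treated overnight with compound or vehicle in 5% FBS medium. Cells were then seeded at 6×10^4 per upper Transwell chamber (8 µm pores) and migrated for 6 h toward VEGF-165 (50 ng/mL) or starvation medium. Migrated cells were ethanol-fixed, stained with H&E and counted in five fields per well. Results are % of control from at least two independent experiments.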

HUVEC [10] = assay: Effect on KIF20A gene expression in serum-starved HUVEC after 6 hrs by microarray analysis relative to control; type: functional, Homo sapiens; outline: as §2
HUVEC [11] = assay: Effect on RNU1-3 gene expression in serum-starved HUVEC after 24 hrs by microarray analysis relative to control; type: functional, Homo sapiens; outline: as §1
[12] = Antiproliferative activity against human EAhy926 cells assessed as decrease in cell viability after 24 to 48 hrs in presence of 2.5% fetal bovine serum by MTT assay; type: functional, cell-based; details: EA.hy 926
Outline: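 EA.hy926 in DMEM with 2.5% FBS exposed 48 h to serial 1:2 compound dilutions spanning 0.125–50 μM. Viable cells measured by MTT (0.5 mg/mL, 4 h, A595/630 nm). IC50 (mean ± SEM) fitted by non-linear regression from eight or more points.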

HUVEC [13] = assay: Antiangiogenic activity in HUVEC assessed as inhibition of VEGF-165-induced tube formation at 0.2 to 2 uM after 24 hrs by matrigel assay; type: functional, cell-based; details: Homo sapiens
Outline: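 HUVEC seeded at 2×10^4 cells/well on growth factor-reduced Matrigel after pre-starvation, then given compound or vehicle (up to 0.1% v/v DMSO), with or without VEGF-165, for 24 h. Fixed in ice-cold ethanol and stained with haematoxylin-eosin. Tube-like structures counted in at least 5 fields/well and expressed as % of vehicle control; replicates from two independent experiments.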

Mus musculus [14] = assay: Toxicity in C57BL/6 mouse allografted with mouse LLC cells at 0.05 to 0.2 mg/kg, ip administered thrice a week for 2 weeks starting 24 hrs before tumor implantation by clinical test; type: organism-based; details: in vivo
Outline: (§4)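 Male C57BL/6 mice, 6–8 weeks old, in groups of 5–6, received 5×10^5 LLC cells sc in the right flank. Compound (0.05–0.2 mg/kg) or DMSO vehicle was given ip thrice weekly for 2 weeks, starting 24 h before implantation. Mice were weighed and examined clinically every other day. At end-point, kidney, lung, spleen, liver and heart sections were H&E-stained and examined microscopically.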

Mus musculus [15] = assay: Toxicity in C57BL/6 mouse allografted with mouse LLC cells assessed as effect on vital organs at 0.05 to 0.2 mg/kg, ip administered thrice a week for 2 weeks starting 24 hrs before tumor implantation by haematoxylin-eosin staining-based microscopic analysis; type: organism-based; details: in vivo; outline: as §4
[16] = molecular target: Vascular endothelial growth factor receptor 2 (Homo sapiens) (UniProt P35968); assay: Inhibition of VEGF-165-induced VEGFR2 autophosphorylation at Tyr1175 in serum-starved HUVEC at 2 uM preincubated for 2 hrs followed by VEGF-165 induction measured after 5 mins by Western blot analysis; type: cell-based; outline: as §3

Row | Structure (SMILES) | inhibition (HUVEC [1]) | Activity (EA.hy 926) | log2FC (HUVEC [2]) | log2FC (HUVEC [3]) | log2FC (HUVEC [4]) | Activity (Lewis lung carcinoma) | inhibition [5] | Activity [6] | log2FC (HUVEC [7]) | Activity (HUVEC [8]) | inhibition (HUVEC [9]) | log2FC (HUVEC [10]) | log2FC (HUVEC [11]) | IC50 [12] | inhibition (HUVEC [13]) | Activity (Mus musculus [14]) | Activity (Mus musculus [15]) | inhibition [16]
1 | COc1ccc(Cn2nc(-c3ccccc3)c3cc(Nc4ccc(N5CCN(C)CC5)cc4)nc(N4CCN(C)CC4)c32)cc1 | Active | Active | -0.5806 | -0.9386 | 0.1566 | Active | Active | Non-Toxic | -1.164 | Active | Active | -0.1216 | 0.1009 | 7.2 µM | Active | Non-Toxic | Non-Toxic | Active
2 | COc1ccc(Cn2nc(-c3ccccc3)c3cc(Nc4ccc(N5CCN(C)CC5)cc4)nc(N4CCNCC4)c32)cc1 | Active | Active | -0.5169 | -0.5596 | 0.1458 | Active | Active | Non-Toxic | -0.6261 | Active | Active | -0.0473 | 0.1133 | 12 µM | Active | Non-Toxic | Non-Toxic | Active
3 | COc1ccc(Cn2nc(-c3ccccc3)c3cc(Cl)nc(N4CCNCC4)c32)cc1 | Active | Active | -0.5393 | -0.5549 | 0.2465 | Active | Active | Non-Toxic | -0.7662 | Active | Active | -0.1005 | -0.1906 | 4.3 µM | Active | Non-Toxic | Non-Toxic | Active
